Measured values published in ChEMBL document CHEMBL4622914, “Development of a bioavailable boron-containing PI-103 Bioisostere, PI-103BE” (Bioorg Med Chem Lett, 2020).

How the values were obtained:
Assay type in all cases: ADME, organism-based
Settings in all cases: in vivo
[1] = Drug concentration in ovariectomized nu/nu mouse plasma assessed 3-(4-morpholinopyrido [3',2':4,5] furo [3,2-d] pyrimidin-2-yl)phenol at 10 mg/kg, po measured after 8 hrs by UHPLC-MS analysis
Method in brief: (§1)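 Female ovariectomized Nu/Nu mice, 4–6 weeks old, n = 5 per group. Single 10 mg/kg oral gavage in 5% DMSO/40% PEG 400/55% saline. Orbital-sinus blood was taken at 0.5, 1, 3, 8 and 24 h, one sampling per group, into EDTA. Plasma was spun at 4 °C and stored at −80 °C. The prodrug's boronic acid metabolite and phenol were quantified by C18 UHPLC–TSQ MS/MS with an acetonitrile/water 0.05% formic acid gradient.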

[2] = Drug concentration in ovariectomized nu/nu mouse plasma assessed 3-(4-morpholinopyrido [3',2':4,5] furo [3,2-d] pyrimidin-2-yl)phenol at 10 mg/kg, po measured after 24 hrs by UHPLC-MS analysis; method in brief: as §1
[3] = Cmax in ovariectomized nu/nu mouse assessed 3-(4-morpholinopyrido [3',2':4,5] furo [3,2-d] pyrimidin-2-yl)phenol at 10 mg/kg, po measured upto 24 hrs by UHPLC-MS analysis; parameters: dose 10 mg/kg, route oral; method in brief: as §1
[4] = Tmax in ovariectomized nu/nu mouse assessed 3-(4-morpholinopyrido [3',2':4,5] furo [3,2-d] pyrimidin-2-yl)phenol at 10 mg/kg, po measured upto 24 hrs by UHPLC-MS analysis; method in brief: as §1
[5] = Half life in ovariectomized nu/nu mouse assessed 3-(4-morpholinopyrido [3',2':4,5] furo [3,2-d] pyrimidin-2-yl)phenol at 10 mg/kg, po measured upto 24 hrs by UHPLC-MS analysis; method in brief: as §1
[6] = AUC (0 to 24 hrs) in ovariectomized nu/nu mouse assessed 3-(4-morpholinopyrido [3',2':4,5] furo [3,2-d] pyrimidin-2-yl)phenol at 10 mg/kg, po measured upto 24 hrs by UHPLC-MS analysis; parameters: dose 10 mg/kg, time < 24 hr, route oral; method in brief: as §1
[7] = Drug concentration in ovariectomized nu/nu mouse plasma assessed (3-(4-morpholinopyrido [3',2':4,5] furo [3,2-d] pyrimidin-2-yl)phenyl)boronic acid at 10 mg/kg, ip measured after 0.5 hrs by UHPLC-MS analysis
[8] = Drug concentration in ovariectomized nu/nu mouse plasma assessed (3-(4-morpholinopyrido [3',2':4,5] furo [3,2-d] pyrimidin-2-yl)phenyl)boronic acid at 10 mg/kg, ip measured after 1 hr by UHPLC-MS analysis
[9] = Drug concentration in ovariectomized nu/nu mouse plasma assessed (3-(4-morpholinopyrido [3',2':4,5] furo [3,2-d] pyrimidin-2-yl)phenyl)boronic acid at 10 mg/kg, ip measured after 3 hrs by UHPLC-MS analysis
[10] = Drug concentration in ovariectomized nu/nu mouse plasma assessed (3-(4-morpholinopyrido [3',2':4,5] furo [3,2-d] pyrimidin-2-yl)phenyl)boronic acid at 10 mg/kg, ip measured after 8 hrs by UHPLC-MS analysis
[11] = Drug concentration in ovariectomized nu/nu mouse plasma assessed (3-(4-morpholinopyrido [3',2':4,5] furo [3,2-d] pyrimidin-2-yl)phenyl)boronic acid at 10 mg/kg, ip measured after 24 hrs by UHPLC-MS analysis
[12] = Cmax in ovariectomized nu/nu mouse assessed (3-(4-morpholinopyrido [3',2':4,5] furo [3,2-d] pyrimidin-2-yl)phenyl)boronic acid at 10 mg/kg, ip measured upto 24 hrs by UHPLC-MS analysis; parameters: dose 10 mg/kg, route intraperitoneal
[13] = Tmax in ovariectomized nu/nu mouse assessed (3-(4-morpholinopyrido [3',2':4,5] furo [3,2-d] pyrimidin-2-yl)phenyl)boronic acid at 10 mg/kg, ip measured upto 24 hrs by UHPLC-MS analysis
[14] = AUC in ovariectomized nu/nu mouse assessed (3-(4-morpholinopyrido [3',2':4,5] furo [3,2-d] pyrimidin-2-yl)phenyl)boronic acid at 10 mg/kg, ip measured upto 24 hrs by UHPLC-MS analysis; parameters: time < 24 hr, dose 10 mg/kg, route intraperitoneal
[15] = Drug concentration in ovariectomized nu/nu mouse plasma assessed (3-(4-morpholinopyrido [3',2':4,5] furo [3,2-d] pyrimidin-2-yl)phenyl)boronic acid at 10 mg/kg, po measured after 0.5 hrs by UHPLC-MS analysis; method in brief: as §1
[16] = Drug concentration in ovariectomized nu/nu mouse plasma assessed (3-(4-morpholinopyrido [3',2':4,5] furo [3,2-d] pyrimidin-2-yl)phenyl)boronic acid at 10 mg/kg, po measured after 1 hr by UHPLC-MS analysis; method in brief: as §1
[17] = Drug concentration in ovariectomized nu/nu mouse plasma assessed (3-(4-morpholinopyrido [3',2':4,5] furo [3,2-d] pyrimidin-2-yl)phenyl)boronic acid at 10 mg/kg, po measured after 3 hrs by UHPLC-MS analysis; method in brief: as §1
[18] = Drug concentration in ovariectomized nu/nu mouse plasma assessed (3-(4-morpholinopyrido [3',2':4,5] furo [3,2-d] pyrimidin-2-yl)phenyl)boronic acid at 10 mg/kg, po measured after 8 hrs by UHPLC-MS analysis; method in brief: as §1
[19] = Drug concentration in ovariectomized nu/nu mouse plasma assessed (3-(4-morpholinopyrido [3',2':4,5] furo [3,2-d] pyrimidin-2-yl)phenyl)boronic acid at 10 mg/kg, po measured after 24 hrs by UHPLC-MS analysis; method in brief: as §1
[20] = Cmax in ovariectomized nu/nu mouse assessed (3-(4-morpholinopyrido [3',2':4,5] furo [3,2-d] pyrimidin-2-yl)phenyl)boronic acid at 10 mg/kg, po measured upto 24 hrs by UHPLC-MS analysis; parameters: dose 10 mg/kg, route oral; method in brief: as §1
[21] = Tmax in ovariectomized nu/nu mouse assessed (3-(4-morpholinopyrido [3',2':4,5] furo [3,2-d] pyrimidin-2-yl)phenyl)boronic acid at 10 mg/kg, po measured upto 24 hrs by UHPLC-MS analysis; method in brief: as §1
[22] = Half life in ovariectomized nu/nu mouse assessed (3-(4-morpholinopyrido [3',2':4,5] furo [3,2-d] pyrimidin-2-yl)phenyl)boronic acid at 10 mg/kg, po measured upto 24 hrs by UHPLC-MS analysis; method in brief: as §1
[23] = AUC (0 to 24 hrs) in ovariectomized nu/nu mouse assessed (3-(4-morpholinopyrido [3',2':4,5] furo [3,2-d] pyrimidin-2-yl)phenyl)boronic acid at 10 mg/kg, po measured upto 24 hrs by UHPLC-MS analysis; parameters: time < 24 hr, dose 10 mg/kg, route oral; method in brief: as §1

Structure (SMILES): CC1(C)OB(c2cccc(-c3nc(N4CCOCC4)c4oc5ncccc5c4n3)c2)OC1(C)C
- Cp [1]: 0.0041 µg/mL
- Cp [2]: 0.0007 µg/mL
- Cmax [3]: 0.0082 µg/mL
- Tmax [4]: 1 h
- t1/2 [5]: 6.5 h
- AUC [6]: 0.0882 µg·h/mL
- Cp [7]: 0.0306 µg/mL
- Cp [8]: 0.0445 µg/mL
- Cp [9]: 0.028 µg/mL
- Cp [10]: 0.0172 µg/mL
- Cp [11]: 0.0065 µg/mL
- Cmax [12]: 0.0445 µg/mL
- Tmax [13]: 1 h
- AUC [14]: 0.4009 µg·h/mL
- Cp [15]: 0.4028 µg/mL
- Cp [16]: 0.7092 µg/mL
- Cp [17]: 0.5162 µg/mL
- Cp [18]: 0.3542 µg/mL
- Cp [19]: 0.1064 µg/mL
- Cmax [20]: 0.7092 µg/mL
- Tmax [21]: 1 h
- t1/2 [22]: 9.2 h
- AUC [23]: 8.8799 µg·h/mL
